Activity calls are given as the source filed them. No cut-off for these calls is given here.
Experiments:
[1] = organism: Mus musculus; assay: Induction of PKA phosphorylation in mouse 3T3-L1 cells at 12.5 uM in presence of 20 uM H-89 by immunoblotting; format: cell-based
[2] = tested on: 3T3-L1; assay: Antiobesity activity in mouse 3T3L1 cells assessed as reduction in accumulation of lipid droplets administered on day 4 post differentiation induction measured on day 9 by Oil Red O staining-based microscopic analysis; format: functional, cell-based
[3] = tested on: Mus musculus; assay: Activation of PKA in mouse 3T3-L1 cells assessed as lipolytic activity by measuring increase in glycerol release at 25 uM administered 1 hr after PKA inhibitor addition measured after 24 hrs in presence of 20 uM PKA inhibitor H-89; format: cell-based
Procedure, shortened: (§1)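 Day-8 differentiated 3T3-L1 adipocytes were preincubated with the specified inhibitor for 1 h, then incubated with sample plus inhibitor for 24 h in phenol-red-free DMEM. Released glycerol in the medium was quantified with free glycerol reagent (37 °C, 5 min, A540) and expressed relative to control.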

[4] = target: Beta-3 adrenergic receptor (Mus musculus) (UniProt P25962); assay: Activation of beta3 adrenergic receptor in mouse 3T3-L1 cells assessed as lipolytic activity by measuring increase in glycerol release at 25 uM administered 1 hr after beta3 adrenergic receptor inhibitor addition measured after 24 hrs in presence of 20 uM […] inhibitor propranolol; format: cell-based; procedure, shortened: as §1
Chain of Beta-3 adrenergic receptor (Mus musculus) (P25962 whole entry): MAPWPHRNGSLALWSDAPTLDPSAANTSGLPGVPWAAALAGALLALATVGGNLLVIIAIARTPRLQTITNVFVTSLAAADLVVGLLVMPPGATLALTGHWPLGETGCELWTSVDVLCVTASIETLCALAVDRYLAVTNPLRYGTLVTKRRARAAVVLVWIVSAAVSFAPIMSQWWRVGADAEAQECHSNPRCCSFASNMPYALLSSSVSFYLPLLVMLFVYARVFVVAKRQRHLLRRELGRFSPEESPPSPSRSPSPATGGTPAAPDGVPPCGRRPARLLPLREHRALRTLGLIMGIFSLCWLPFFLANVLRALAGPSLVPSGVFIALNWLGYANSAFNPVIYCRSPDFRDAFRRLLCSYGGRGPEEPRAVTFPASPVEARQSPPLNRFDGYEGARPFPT

[5] = tested on: 3T3-L1; assay: Antiobesity activity in mouse 3T3L1 cells assessed as increase in glycerol release after 24 hrs; format: functional, cell-based; conditions: for EC50: 3T3-L1, 24 h
Procedure, shortened: (§2)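 3T3-L1 preadipocytes were differentiated with IBMX (0.5 mM), DEX (0.25 μM) and insulin (5 μg/mL) from day 0, then insulin alone, then plain 10% FBS/DMEM. On day 8 they were exposed to sample (DMSO stock diluted in phenol-red-free DMEM) for 24 h. Medium was mixed with free glycerol reagent (37 °C, 5 min) and read at A540, relative to control. Mean ± SEM, n=6.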

[6] = tested on: 3T3-L1; assay: Cytotoxicity against mouse 3T3L1 cells assessed as reduction in cell viability up to 100 uM after 6 to 48 hrs by CCK-8 assay; format: cell-based
[7] = tested on: Mus musculus; assay: Activation of ERK in mouse 3T3-L1 cells assessed as lipolytic activity by measuring increase in glycerol release at 25 uM administered 1 hr after ERK inhibitor addition measured after 24 hrs in presence of 20 uM ERK inhibitor PD 98059; format: cell-based; procedure, shortened: as §1
[8] = tested on: 3T3-L1; assay: Antiobesity activity in mouse 3T3L1 cells assessed as glycerol release at 1 uM after 24 hrs relative to control; format: functional; procedure, shortened: as §2
[9] = tested on: 3T3-L1; assay: Antiobesity activity in mouse 3T3L1 cells assessed as increase in glycerol release up to 100 uM after 24 hrs relative to control; format: functional, cell-based
Procedure, shortened: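 Mouse 3T3-L1 preadipocytes were differentiated from day 0 (one day post-confluence) in 10% FBS/DMEM with 0.5 mM IBMX, 0.25 μM DEX and 5 μg/mL insulin, then switched to insulin medium, then plain medium; used on day 8. Samples were dissolved in DMSO and diluted into phenol-red-free DMEM, applied for 24 h. Medium glycerol was measured with free glycerol reagent (37 °C, 5 min, A540) relative to control; 1 μM isoproterenol positive control; mean ± SEM, n=6, Dunnett's test.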

[10] = tested on: 3T3-L1; assay: Antiobesity activity in mouse 3T3L1 cells assessed as reduction in accumulation of lipid droplets up to 100 uM administered on day 4 post differentiation induction measured on day 9 by Oil Red O staining-based microscopic analysis relative to control; format: functional, cell-based

`CC1=CC(=O)[C@@H](O)[C@]2(C)C3[C@]4(O)OC[C@@]35[C@@H](C[C@@H]12)OC(=O)[C@H](O)[C@@]5(O)[C@@]1(CO1)[C@H]4O` (some centres undefined) was tested, and the Activity [1] was “Active”, the Activity [2] was “Dose-dependent effect” and the Activity [3] was “Active”. The Activity [4] was “inactive”, the Activity [5] was “Dose-dependent effect” and the EC50 [5] was 8.6 µM. For the same molecule, the Activity [6] was “Non-Toxic” and the Activity [7] was “inactive”.
`CC(C)NCC(O)c1ccc(O)c(O)c1` (centres undefined) [ISOPROTERENOL] gave an Activity [8] of 322%.
`C=C1[C@@H](O)[C@@]2(O)OC[C@]34C2[C@@]2(C)[C@H](O)C(=O)C=C(C)[C@@H]2C[C@H]3OC(=O)[C@H](O)[C@@]14O` (some centres undefined) was tested, and the Activity [1] was “Active”, the Activity [2] was “Dose-dependent effect” and the Activity [3] was “Active”. The Activity [4] was “inactive”, the Activity [5] was “Dose-dependent effect” and the EC50 [5] was 14.6 µM. For the same molecule, the Activity [6] was “Non-Toxic” and the Activity [7] was “inactive”.
In the case of `CC1=CC(=O)[C@@H](O)[C@]2(C)C3[C@]4(O)OC[C@@]35[C@@H](C[C@@H]12)OC(=O)[C@H](O)[C@@]5(O)[C@@](O)(CO)[C@H]4O` (some centres undefined), the Activity [9] is reported as “inactive” and the Activity [10] is reported as “inactive”.

From ChEMBL document CHEMBL4043134, “Isolation and lipolytic activity of eurycomanone and its epoxy derivative from Eurycoma longifolia” (Bioorg Med Chem, 2017)
